Assay outcomes deposited in PubChem by several laboratories.
An excerpt weighted towards active compounds, which were near 2.5% of everything screened.
Tb hexokinase = T. brucei hexokinase 1 inhibition. recombinant TbHK1, G6PDH-coupled NADH A340. inhibition, % at 10 µM. hit rate 0.11% among 220,000;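 active = inhibition of 50% or more in the single-dose primary screen; inactive = inhibition below 50%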
PGE2 EP2 inh = EP2 receptor (human) inhibition; P43116; C6 glioma cells expressing human EP2, cAMP TR-FRET; cells stimulated with saturating PGE2; inhibition, % at 25 µM; hit rate 0.52% among 260,000; AID 1422;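 active = percent inhibition above 40 after rounding to a whole number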;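 also: rat C6 glioma host cells with rolipram phosphodiesterase inhibitor present; the protocol text gives 20 µM as final concentration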
HKDC1 inh = inhibitors of human hexokinase HKDC1. Q2TB90. recombinant HKDC1, G6PDH/diaphorase resazurin coupled fluorescence. inhibition, % at 20 µM. hit rate 0.16% among 340,000. AID 493160;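 active = inhibition above about 35% when tested at 20 µM, limit read from the data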;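 also: plate controls were DMSO wells with enzyme for no effect and DMSO wells lacking enzyme for full effect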
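Material – in-house recombinant HK5 (HKDC1) enzyme · Quantity – HKDC1 at 5 µg/mL · Buffer or medium – pH 8.0 Tris buffer with 10 mM MgCl2 · Reagent – glucose with 1 mM ATP · Dosing – single 20 µM dose · Times – reaction time 90 min, room temperature, protected from light · Technique – resorufin fluorescence at 613 nm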
PHOSPHO1 block = inhibitors of human PHOSPHO1 phosphatase; AID 1565; hit rate 1.1% among 290,000; Q8TCT1; inhibition, % at 13.3 µM; recombinant PHOSPHO1, absorbance phosphatase assay; in the data active = inhibition above about 60%
Target sequence (Q8TCT1 whole entry, looked up): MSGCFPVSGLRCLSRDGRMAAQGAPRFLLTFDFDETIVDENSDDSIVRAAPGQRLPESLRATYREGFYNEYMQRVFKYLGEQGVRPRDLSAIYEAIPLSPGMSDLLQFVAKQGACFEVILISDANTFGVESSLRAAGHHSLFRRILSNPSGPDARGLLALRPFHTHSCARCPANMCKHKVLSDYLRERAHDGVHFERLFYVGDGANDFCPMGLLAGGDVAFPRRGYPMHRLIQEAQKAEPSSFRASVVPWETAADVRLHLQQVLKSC
EP2 modulator = modulators of human EP2 prostaglandin E2 receptor; EP2-expressing cells, cAMP HTRF FRET, PGE2 co-stimulation; AID 940; P43116; hit rate 0.83% among 260,000; induction, % at 25 µM;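 active = compounds whose cAMP rise, as percent of the full-agonist control response, exceeds 60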;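 also: rat C6 glioma line stably carrying human EP2 under a CMV promoter; the protocol text gives 20 µM as final concentration; 100% = response of wells given 1 µM PGE2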
PfG6PD inh = PfG6PD (Plasmodium falciparum) enzyme inhibition. inhibition, % at 20 µM. AID 504690. hit rate 0.78% among 350,000. PfGluPho enzyme, NADPH resazurin-diaphorase fluorescence;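 active = inhibition reaching at least a set limit at 20 µM in the primary screen, cut at about 59% in these data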;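 also: 0% = DMSO wells with substrate and 100% = DMSO wells lacking glucose-6-phosphate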
The depositor's hits bear a star; · = not tested or not shown.

SMILES	Tb hexokinase	PGE2 EP2 inh	HKDC1 inh	PHOSPHO1 block	EP2 modulator	PfG6PD inh
CCC(c1nnnn1C1CCCC1)N(Cc1ccccc1)Cc1cc2cccc(C)c2[nH]c1=O (stereo not drawn)	·	25.3	·	·	63.8*	·
O=c1c2ccccc2sn1-c1ccc(F)cc1	·	·	3.5	·	·	112.8*
COc1ccccc1C1(O)CCCN(C(=O)COc2ccc3nsnc3c2)C1 (stereo not drawn)	·	55.1*	·	·	-60.2	·
COc1ccc(S(=O)(=O)N2CCN(Cc3ccccc3)CC2)cc1C	·	11.3	·	·	-8.3	·
Cc1ccc2c(c1)c1nnc(SCC(=O)NC(C)C)nc1n2C	·	8.5	·	·	-12.2	·
O=C(CSc1nnc(CCCO)n1-c1ccccc1)Nc1nccs1	-3.9	9.9	-6.0	-27.7	27.4	14.5
NC(=O)c1nc(-c2ccccc2F)nc2c1[nH]c(=O)n2C1CCCCC1	·	·	·	·	50.5	·
CC(NCCCN(C)C)C(=O)N1CCc2ccccc21 (stereo not drawn)	·	9.4	·	·	-13.4	·
Cc1cc(C)c2c(SCc3ccc(Cl)cc3Cl)nc(N)nc2n1	·	47.1*	·	·	-0.6	·
Cc1ccc(CSc2ncnc3c2cnn3-c2ccccc2)cc1	-5.4	6.4	-8.3	14.9	-8.1	5.2
COc1nc(-c2ccc(Cl)cc2)ccc1-c1noc(-c2ccco2)n1	-13.0	1.4	1.1	80.4*	3.3	-1.4
CC(C)(C)c1cn(-c2ccc(Cl)cc2)c(=S)[nH]1	-6.4	2.8	-5.1	73.8*	4.9	43.0
CCc1nnc(NCC(=O)N2CCc3ccccc32)s1	-1.9	7.6	2.8	69.2*	14.9	-0.8
O=C(NCc1cnc2ccccn12)C1CCC(=O)N(Cc2ccccc2F)C1 (stereo not drawn)	·	·	-7.5	65.8*	·	-11.5
Cc1ncsc1C(=O)N1CCC[C@H](C(=O)c2cccs2)C1	·	·	·	·	-5.2	·
O=C(Nc1cc(S(=O)(=O)N2CCOCC2)ccc1N1CCCCC1)c1ccccc1	·	·	-3.8	·	·	0.1
O=C(O)[C@@H]1[C@H]2C[C@H]3c4[nH]c5ccccc5c4CCN3C[C@@H]2CC[C@@H]1O	·	·	8.5	·	·	12.8
Cc1ccc2nc(NCc3ccccc3)c(C=NCc3cccnc3)c(=O)n2c1	-12.8	6.0	8.6	9.0	48.7	2.6
Cc1cc(C)c2cc(C(c3nnnn3C3CCCC3)N3CCOCC3)c(=O)[nH]c2c1 (stereo not drawn)	-17.5	7.1	-7.3	102.7*	3.4	-6.3
Cc1nc([N+](=O)[O-])c(S)n1Cc1ccccc1	·	7.6	·	·	-5.1	·
CCCCn1c(SCC(=O)NC(C)CC)nc2ccc(N3CCOCC3)cc2c1=O (stereo not drawn)	-7.1	·	5.6	60.5*	0.6	-6.5
COc1ccc(-c2c(C)[nH]n3c(=O)cc(C(C)C)nc23)cc1	·	7.2	·	·	-44.3	·
CCn1c(N2CCN(CC(=O)c3c(C)n(C)c4ccccc34)CC2)nc2c1c(=O)[nH]c(=O)n2C	-7.2	17.9	-6.2	91.5*	-7.2	-6.6
C[N@@+]1(CC[N@+]2(C)CCC[C@@H]2c2cccnc2)CCC[C@@H]1c1cccnc1	·	47.3*	·	·	25.5	·
CCn1cc(C=C2C(=O)c3ccccc3C2=O)c2ccccc21	-2.5	42.1*	10.8	-9.4	-284.3	-5.3
SMILES	Tb hexokinase	PGE2 EP2 inh	HKDC1 inh	PHOSPHO1 block	EP2 modulator	PfG6PD inh
CC(C)c1c(O)c(-c2cc3c(c(C(C)C)c2O)CCC2C(C)(C)CCC[C@]32C)cc2c1CCC1C(C)(C)CCC[C@]21C (stereo partly drawn)	·	16.7	·	·	-10.7	·
O=C(NNC(=S)Nc1cccc2ccccc12)c1cccc(Br)c1	-5.5	17.4	-19.6	64.4*	-41.2	-17.9
O=[N+]([O-])c1cc2c(cc1C=Nc1ccccc1)OCO2	1.2	11.2	16.9	-24.6	8.7	86.7*
CCOC(=O)c1sc2nc(C)n(N)c(=O)c2c1C	5.7	8.3	18.7	62.9*	14.3	-12.1
CCOC(=O)c1sc(SCC(=O)Nc2ccc(N(C)C)cc2)nc1N	-24.9	7.5	8.7	57.3	1.5	18.8
COc1cc(C(=O)Nc2cccc(-n3cnnn3)c2)cc(OC)c1OC	·	·	5.6	22.4	·	-7.3
CCOC(=O)CC(=O)CSc1ccc2nnc(-c3ccc(F)cc3)n2n1	10.0	6.9	-5.6	81.2*	·	-4.5
c1ccc(-c2cc(N3CCOCC3)nc(-c3ccccc3)n2)cc1	-4.3	8.4	-13.9	18.2	39.5	0.5
Cc1cc(-c2n[nH]c(=S)o2)c(C)n1-c1ccccc1	4.3	4.0	-3.0	101.4*	34.3	-7.5
